# Results: ChEMBL document CHEMBL3085721, “Nonhydrolyzable ATP analogues as selective inhibitors of human NPP1: a combined computational/experimental study” (J Med Chem, 2013)
# The source made the active and inactive calls. The calls are words filed in the database; no cut-off is given here.
# Assays:
# [1] = target: T1, Ectonucleotide pyrophosphatase/phosphodiesterase family member 1 (Homo sapiens) (UniProt P22413); test: Competitive inhibition of human NPP1 expressed in COS7 cells assessed as production of p-nitrophenol using pnp-TMP as the substrate preincubated at 25 to 100 uM for 3 mins before substrate addition measured after 15 mins by Dixon/Cornish Bowden method; format: cell-based; conditions: COS-7
# T1 sequence (whole entry): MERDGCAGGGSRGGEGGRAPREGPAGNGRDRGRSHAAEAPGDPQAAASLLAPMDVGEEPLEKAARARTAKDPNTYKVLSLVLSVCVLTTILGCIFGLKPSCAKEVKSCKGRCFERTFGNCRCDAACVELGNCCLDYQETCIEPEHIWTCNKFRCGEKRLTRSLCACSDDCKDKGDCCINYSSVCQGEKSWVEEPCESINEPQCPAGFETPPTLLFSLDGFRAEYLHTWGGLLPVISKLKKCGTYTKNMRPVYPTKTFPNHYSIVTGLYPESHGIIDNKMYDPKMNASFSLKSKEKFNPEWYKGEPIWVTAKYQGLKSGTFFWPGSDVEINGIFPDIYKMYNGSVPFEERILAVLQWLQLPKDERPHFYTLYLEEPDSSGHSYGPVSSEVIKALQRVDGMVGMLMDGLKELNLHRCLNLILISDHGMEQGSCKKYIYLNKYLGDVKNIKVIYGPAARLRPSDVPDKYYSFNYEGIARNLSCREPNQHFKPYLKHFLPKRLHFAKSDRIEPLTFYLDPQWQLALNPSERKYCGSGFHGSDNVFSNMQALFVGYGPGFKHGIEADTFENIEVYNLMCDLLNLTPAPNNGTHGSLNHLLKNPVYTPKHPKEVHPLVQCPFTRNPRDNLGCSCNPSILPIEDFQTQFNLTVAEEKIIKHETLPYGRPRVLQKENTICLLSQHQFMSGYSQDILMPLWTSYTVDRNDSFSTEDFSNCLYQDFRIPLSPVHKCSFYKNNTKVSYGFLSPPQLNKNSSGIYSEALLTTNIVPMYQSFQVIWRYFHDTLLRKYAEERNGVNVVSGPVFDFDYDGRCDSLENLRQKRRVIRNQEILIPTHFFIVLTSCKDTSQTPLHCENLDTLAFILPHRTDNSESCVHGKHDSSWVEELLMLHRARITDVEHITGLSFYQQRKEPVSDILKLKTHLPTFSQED
# How it was run: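 Crude protein extract from COS-7 cells transiently transfected with human NPP1 (sonicated, debris cleared at 300g), preincubated 3 min at 37 °C with inhibitor (0, 25, 50, 100 μM) in 1 mM CaCl2, 140 mM NaCl, 5 mM KCl, 50 mM Tris pH 8.5. pnp-TMP (25, 50, 100 μM) added; p-nitrophenol read at 410 nm after 15 min. Ki,app and inhibition type from Dixon and Cornish-Bowden plots, three independent experiments.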
# [2] = target: T1, Ectonucleotide pyrophosphatase/phosphodiesterase family member 1 (Homo sapiens); test: Inhibition of NPP1 in human HTB-85 cells assessed as production of p-nitrophenol using pnp-TMP at 100 uM measured after 20 mins by spectrophotometry; format: cell-based
# How it was run: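 Intact osteocarcinoma HTB85 (SaOS-2) cells in 24-well plates, 0.5 mL incubation mixture, analogue and pnp-TMP each at 100 μM. After 20 min an aliquot was read for p-nitrophenol at 410 nm. Substrate alone set as 100%. Mean ± SD of three experiments in triplicate.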
# [3] = target: T2, Ectonucleoside triphosphate diphosphohydrolase 8 (Homo sapiens) (UniProt Q5MY95); test: Inhibition of human NTPDase8 assessed as amount of inorganic phosphate released using ATP as the substrate preincubated at 100 uM for 3 mins before substrate addition after 15 mins by malachite green reagent method
# T2 sequence (whole entry): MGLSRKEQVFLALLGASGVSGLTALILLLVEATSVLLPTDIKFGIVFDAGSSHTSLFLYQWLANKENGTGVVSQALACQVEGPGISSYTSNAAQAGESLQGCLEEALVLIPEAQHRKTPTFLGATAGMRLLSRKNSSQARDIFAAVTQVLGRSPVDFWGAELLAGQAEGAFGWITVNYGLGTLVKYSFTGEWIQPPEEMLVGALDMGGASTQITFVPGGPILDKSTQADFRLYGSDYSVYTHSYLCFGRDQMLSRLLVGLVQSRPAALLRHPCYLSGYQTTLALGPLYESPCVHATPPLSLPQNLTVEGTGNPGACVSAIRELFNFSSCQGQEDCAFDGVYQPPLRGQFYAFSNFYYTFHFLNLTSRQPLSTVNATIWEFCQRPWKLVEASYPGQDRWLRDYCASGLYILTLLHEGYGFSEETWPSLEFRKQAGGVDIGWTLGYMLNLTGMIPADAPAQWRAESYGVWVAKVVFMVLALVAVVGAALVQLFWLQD
# How it was run: (§1)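 Crude extracts of COS-7 cells transiently transfected with human NTPDase1, -2, -3 or -8, preincubated 3 min at 37 °C in Tris-Ringer medium pH 7.4 with analogue (final 100 μM). Started with 100 μM ATP, stopped after 15 min with malachite green; released Pi read at 630 nm. ATP alone set as 100%. Mean ± SD of 3−6 experiments in triplicate.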
# [4] = target: T3, Ectonucleoside triphosphate diphosphohydrolase 1 (Homo sapiens) (UniProt P49961); test: Inhibition of human NTPDase1 assessed as amount of inorganic phosphate released using ATP as the substrate preincubated at 100 uM for 3 mins before substrate addition after 15 mins by malachite green reagent method; how it was run: as §1
# T3 sequence (whole entry): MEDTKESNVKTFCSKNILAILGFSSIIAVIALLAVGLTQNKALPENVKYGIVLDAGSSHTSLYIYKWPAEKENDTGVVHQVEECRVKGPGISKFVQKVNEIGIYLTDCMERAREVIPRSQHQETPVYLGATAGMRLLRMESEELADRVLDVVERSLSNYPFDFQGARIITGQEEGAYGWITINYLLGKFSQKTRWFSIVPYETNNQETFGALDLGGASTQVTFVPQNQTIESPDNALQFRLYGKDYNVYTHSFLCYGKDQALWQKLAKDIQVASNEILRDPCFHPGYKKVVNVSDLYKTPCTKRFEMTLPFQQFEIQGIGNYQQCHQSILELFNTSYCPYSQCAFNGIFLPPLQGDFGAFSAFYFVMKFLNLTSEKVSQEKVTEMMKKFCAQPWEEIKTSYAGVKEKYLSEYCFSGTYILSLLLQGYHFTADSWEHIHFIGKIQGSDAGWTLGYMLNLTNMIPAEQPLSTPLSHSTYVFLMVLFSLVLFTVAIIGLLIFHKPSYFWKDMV
SMILES,inhibition [1],inhibition [2],inhibition [3],inhibition [4]
CSc1nc(N)c2ncn([C@@H]3O[C@H](COP(=O)(O)C(F)(F)P(=O)(O)O)[C@@H](O)[C@H]3O)c2n1,Active,41%,< 18%,< 18%
B[P@](=O)(OC[C@H]1O[C@@H](n2cnc3c(N)ncnc32)[C@H](O)[C@@H]1O)OP(=O)(O)CP(=O)(O)O,Active,41%,< 18%,< 18%
B[P@](=O)(OC[C@H]1O[C@@H](n2cnc3c(N)nc(SC)nc32)[C@H](O)[C@@H]1O)OP(=O)(O)CP(=O)(O)O,Active,90%,< 18%,< 18%
B[P@@](=O)(OC[C@H]1O[C@@H](n2cnc3c(N)nc(SC)nc32)[C@H](O)[C@@H]1O)OP(=O)(O)C(F)(F)P(=O)(O)O,–,–,30%,50%
B[P@@](=O)(OC[C@H]1O[C@@H](n2cnc3c(N)ncnc32)[C@H](O)[C@@H]1O)OP(=O)(O)CP(=O)(O)O,Active,90%,< 18%,< 18%
